Assay results as given in ChEMBL document CHEMBL4184106, “Discovering alkylamide derivatives of bexarotene as new therapeutic agents against triple-negative breast cancer” (Bioorg Med Chem Lett, 2018).
Activity calls are given as the source filed them. The calls are words filed in the database; no cut-off is given here.

Experiments:
MCF7 [1] = assay: Inhibition of mammosphere formation in human MCF7 cells assessed as ratio of C-Myc to beta actin level at 5 uM by Western blot analysis (Rvb= 1); assay type: functional
How it was run: (§1)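 Post-treatment cell lysates were probed by Western blot for CSC markers, with β-actin as the loading control. Band densitometry was normalized to DMSO-treated samples.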

MCF7 [2] = assay: Cytotoxicity against human MCF7 cells assessed as reduction in cell viability at 5 uM by MTT assay; assay type: functional
MDA-MB-231 [3] = assay: Cytotoxicity against human MDA-MB-231 cells assessed as reduction in cell viability at 5 uM by MTT assay; assay type: functional
BT-549 [4] = assay: Cytotoxicity against human BT549 cells assessed as reduction in cell viability at 5 uM by MTT assay; assay type: functional
MCF-10A [5] = assay: Cytotoxicity against human MCF10A cells assessed as reduction in cell viability at 5 uM by MTT assay; assay type: cell-based
MDA-MB-231 [6] = assay: Cytotoxicity against human MDA-MB-231 cells assessed as reduction in cell viability by MTT assay; assay type: functional, cell-based
BT-549 [7] = assay: Cytotoxicity against human BT549 cells assessed as reduction in cell viability by MTT assay; assay type: functional, cell-based
MDA-MB-231 [8] = assay: Induction of apoptosis in human MDA-MB-231 cells assessed as ratio of cleaved caspase-3 to beta-actin level at 5 uM by western blot analysis (reference value: 1); assay type: functional
BT-549 [9] = assay: Induction of apoptosis in human BT549 cells assessed as ratio of cleaved caspase-3 to beta-actin level at 5 uM by western blot analysis (reference value: 1); assay type: functional
MCF-10A [10] = assay: Induction of apoptosis in human MCF10A cells assessed as ratio of cleaved caspase-3 to beta-actin level at 5 uM by western blot analysis (reference value: 1); assay type: cell-based
MCF7 [11] = assay: Induction of apoptosis in human MCF7 cells assessed as ratio of cleaved caspase-3 to beta-actin level at 5 uM by western blot analysis (reference value: 1); assay type: functional
MDA-MB-231 [12] = assay: Induction of apoptosis in human MDA-MB-231 cells assessed as ratio of cleaved caspase-8 to beta-actin level at 5 uM by western blot analysis (reference value: 1); assay type: functional
BT-549 [13] = assay: Induction of apoptosis in human BT549 cells assessed as ratio of cleaved caspase-8 to beta-actin level at 5 uM by western blot analysis (reference value: 1); assay type: functional
MCF-10A [14] = assay: Induction of apoptosis in human MCF10A cells assessed as ratio of cleaved caspase-8 to beta-actin level at 5 uM by western blot analysis (reference value: 1); assay type: cell-based
MCF7 [15] = assay: Induction of apoptosis in human MCF7 cells assessed as ratio of cleaved caspase-8 to beta-actin level at 5 uM by western blot analysis (reference value: 1); assay type: functional
MDA-MB-231 [16] = assay: Induction of apoptosis in human MDA-MB-231 cells assessed as ratio of cleaved caspase-9 to beta-actin level at 5 uM by western blot analysis (reference value: 1); assay type: functional
BT-549 [17] = assay: Induction of apoptosis in human BT549 cells assessed as ratio of cleaved caspase-9 to beta-actin level at 5 uM by western blot analysis (reference value: 1); assay type: functional
MCF-10A [18] = assay: Induction of apoptosis in human MCF10A cells assessed as ratio of cleaved caspase-9 to beta-actin level at 5 uM by western blot analysis (reference value: 1); assay type: cell-based
MCF7 [19] = assay: Induction of apoptosis in human MCF7 cells assessed as ratio of cleaved caspase-9 to beta-actin level at 5 uM by western blot analysis (reference value: 1); assay type: functional
MDA-MB-231 [20] = assay: Induction of apoptosis in nuclear fractions of human MDA-MB-231 cells assessed as ratio of cleaved PARP to beta-actin level at 10 uM by western blot analysis (reference value: 1); assay type: functional
MCF7 [21] = assay: Inhibition of colony formation in human MCF7 cells at 5 uM supplemented with fresh medium containing compound every 3 to 4 days for 7 days by crystal violet staining based adherent cell colony-forming assay; assay type: functional
How it was run: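 MCF-7 cells were plated for adherent colony formation and treated for 7 days. Colonies were counted at the end of treatment and normalized to untreated samples.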

MDA-MB-231 [22] = assay: Inhibition of colony formation in human MDA-MB-231 cells at 10 uM supplemented with fresh medium containing compound every 3 days for 10 days by microscopic method based soft agar colony formation assay; assay type: functional, cell-based
MDA-MB-231 [23] = assay: Anti-migratory activity against human MDA-MB-231 cells assessed as reduction in wound closure at 5 uM up to 24 hrs by wound-healing assay; assay type: functional, cell-based
How it was run: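 MDA-MB-231 monolayer was scratched to make a wound gap. Cells were treated alongside a DMSO vehicle control, and migration into the gap was imaged at 24 h.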

MCF7 [24] = assay: Inhibition of mammosphere formation in human MCF7 cells at 10 uM after 7 days by microscopic method; assay type: functional, cell-based
How it was run: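 MCF-7 cells were grown under mammosphere-forming conditions with compound. Spheres 60 μm or larger were counted for quantitation.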

MCF7 [25] = assay: Inhibition of mammosphere formation in human MCF7 cells assessed as ratio of KLF4 to beta actin level at 5 uM by Western blot analysis (Rvb= 1); assay type: functional; how it was run: as §1
MCF7 [26] = assay: Inhibition of mammosphere formation in human MCF7 cells assessed as ratio of Nanog to beta actin level at 5 uM by Western blot analysis (Rvb= 1); assay type: functional; how it was run: as §1
MCF7 [27] = assay: Inhibition of mammosphere formation in human MCF7 cells assessed as ratio of Oct4A to beta actin level at 5 uM by Western blot analysis (Rvb= 1); assay type: functional; how it was run: as §1
MCF7 [28] = assay: Inhibition of mammosphere formation in human MCF7 cells assessed as ratio of Sox2 to beta actin level at 5 uM by Western blot analysis (Rvb= 1); assay type: functional; how it was run: as §1
MDA-MB-231 [29] = assay: Inhibition of mammosphere formation in human MDA-MB-231 cells assessed as ratio of C-Myc to beta actin level at 5 uM by Western blot analysis (Rvb= 1); assay type: functional; how it was run: as §1
MDA-MB-231 [30] = assay: Inhibition of mammosphere formation in human MDA-MB-231 cells assessed as ratio of KLF4 to beta actin level at 5 uM by Western blot analysis (Rvb= 1); assay type: functional; how it was run: as §1
BT-549 [31] = assay: Inhibition of mammosphere formation in human BT549 cells assessed as ratio of C-Myc to beta actin level at 5 uM by Western blot analysis (Rvb= 1); assay type: functional
BT-549 [32] = assay: Inhibition of mammosphere formation in human BT549 cells assessed as ratio of KLF4 to beta actin level at 5 uM by Western blot analysis (Rvb= 1); assay type: functional
MDA-MB-231 [33] = assay: Effect on epithelial-mesenchymal transition in human MDA-MB-231 cells assessed as ratio of E-cadherin to beta-actin level at 5 uM by Western blot analysis (reference value: 1); assay type: functional
MDA-MB-231 [34] = assay: Effect on epithelial-mesenchymal transition in human MDA-MB-231 cells assessed as ratio of vimentin to beta-actin level at 5 uM by Western blot analysis (reference value: 1); assay type: functional
MDA-MB-231 [35] = assay: Effect on epithelial-mesenchymal transition in human MDA-MB-231 cells assessed as ratio of slug to beta-actin level at 5 uM by Western blot analysis (reference value: 1); assay type: functional
BT-549 [36] = assay: Effect on epithelial-mesenchymal transition in human BT549 cells assessed as ratio of E-cadherin to beta-actin level at 5 uM by Western blot analysis (reference value: 1); assay type: functional
BT-549 [37] = assay: Effect on epithelial-mesenchymal transition in human BT549 cells assessed as ratio of vimentin to beta-actin level at 5 uM by Western blot analysis (reference value: 1); assay type: functional
BT-549 [38] = assay: Effect on epithelial-mesenchymal transition in human BT549 cells assessed as ratio of slug to beta-actin level at 5 uM by Western blot analysis (reference value: 1); assay type: functional
MDA-MB-231 [39] = assay: Effect on beta-catenin translocation in cytosolic fraction of human MDA-MB-231 cells assessed as ratio of beta-catenin to beta-actin level at 10 uM by Western blot analysis (reference value: 1); assay type: functional
MDA-MB-231 [40] = assay: Effect on beta-catenin translocation in nuclear fraction of human MDA-MB-231 cells assessed as ratio of beta-catenin to beta-actin level at 10 uM by Western blot analysis (reference value: 1); assay type: functional
MDA-MB-231 [41] = assay: Induction of apoptosis in nuclear fractions of human MDA-MB-231 cells assessed as ratio of PARP to beta-actin level at 10 uM by western blot analysis (reference value: 1); assay type: functional
BT-549 [42] = assay: Effect on beta-catenin translocation in cytosolic fraction of human BT549 cells assessed as ratio of beta-catenin to beta-actin level at 10 uM by Western blot analysis (reference value: 1); assay type: functional
BT-549 [43] = assay: Effect on beta-catenin translocation in nuclear fraction of human BT549 cells assessed as ratio of beta-catenin to beta-actin level at 10 uM by Western blot analysis (reference value: 1); assay type: functional
BT-549 [44] = assay: Induction of apoptosis in nuclear fractions of human BT549 cells assessed as ratio of PARP to beta-actin level at 10 uM by western blot analysis (reference value: 1); assay type: functional
BT-549 [45] = assay: Induction of apoptosis in nuclear fractions of human BT549 cells assessed as ratio of cleaved PARP to beta-actin level at 5 uM by western blot analysis (reference value: 1)

Compound: C=C(c1ccc(C(=O)O)cc1)c1cc2c(cc1C)C(C)(C)CCC2(C)C [BEXAROTENE]
- Ratio (MCF7 [1]): 1
- Activity (MCF7 [2]): inactive
- Activity (MDA-MB-231 [3]): inactive
- Activity (BT-549 [4]): inactive
- Activity (MCF-10A [5]): Non-Toxic
- EC50 (MDA-MB-231 [6]): > 56 µM
- EC50 (BT-549 [7]): > 56 µM
- Ratio (MDA-MB-231 [8]): 2.7
- Ratio (BT-549 [9]): 1.1
- Ratio (MCF-10A [10]): 0.95
- Ratio (MCF7 [11]): 0.9
- Ratio (MDA-MB-231 [12]): 3.4
- Ratio (BT-549 [13]): 1.1
- Ratio (MCF-10A [14]): 1
- Ratio (MCF7 [15]): 1
- Ratio (MDA-MB-231 [16]): 3.2
- Ratio (BT-549 [17]): 1.3
- Ratio (MCF-10A [18]): 1.1
- Ratio (MCF7 [19]): 1.2
- Ratio (MDA-MB-231 [20]): 1.6
- inhibition (MCF7 [21]): inactive
- inhibition (MDA-MB-231 [22]): inactive
- Activity (MDA-MB-231 [23]): inactive
- inhibition (MCF7 [24]): inactive
- Ratio (MCF7 [25]): 1
- Ratio (MCF7 [26]): 1
- Ratio (MCF7 [27]): 1.2
- Ratio (MCF7 [28]): 0.8
- Ratio (MDA-MB-231 [29]): 1.2
- Ratio (MDA-MB-231 [30]): 1.3
- Ratio (BT-549 [31]): 1.4
- Ratio (BT-549 [32]): 1.2
- Ratio (MDA-MB-231 [33]): 10.8
- Ratio (MDA-MB-231 [34]): 0.4
- Ratio (MDA-MB-231 [35]): 1
- Ratio (BT-549 [36]): 9.2
- Ratio (BT-549 [37]): 0.9
- Ratio (BT-549 [38]): 1.3
- Ratio (MDA-MB-231 [39]): 2.4
- Ratio (MDA-MB-231 [40]): 1.8
- Ratio (MDA-MB-231 [41]): 0.9
- Ratio (BT-549 [42]): 2.2
- Ratio (BT-549 [43]): 0.7
- Ratio (BT-549 [44]): 1.8
- Ratio (BT-549 [45]): 1.7
